For 13 compounds, IC50 and Activity results are on record in ChEMBL document CHEMBL5030534, “Discovery of Novel Anti-Breast-Cancer Inhibitors by Synergistically Antagonizing Microtubule Polymerization and Aryl Hydrocarbon Receptor Expression” (J Med Chem, 2021).

Activity calls are given as the source filed them. The rule behind the calls is not given here.

Experiment [1] relates to MCF7. As to the kind of experiment: Antiproliferative activity against human MCF7 cells assessed as reduction in cell viability incubated for 48 hrs by MTT assay. The experiment is classed as functional, cell-based. To be noted: MCF7, 48 h. Put shortly:
(§1)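 Cells seeded at 5 × 10³ per well, incubated overnight, then exposed to a range of compound concentrations for 48 h. MTT added for 4 h, medium replaced with DMSO, absorbance read at 570 nm. MCF-7, L-O2 grown in DMEM; MCF-10A, MCF-7/ADR in RPMI 1640. Three independent runs.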
(Tetrazolium assays rely on reduction of a dye to a coloured formazan, in cell work by metabolically active cells.)

The subject of experiment [2] is MCF-10A. The experiment is described as follows: Antiproliferative activity against human MCF-10A cells assessed as reduction in cell viability incubated for 48 hrs by MTT assay. The experiment is classed as cell-based. In outline: as §1
The subject of experiment [3] is L02. The experiment is described as follows: Antiproliferative activity against human L-O2 cells assessed as reduction in cell viability incubated for 48 hrs by MTT assay. Format: cell-based. To be noted: L02, 48 h. In outline:
as §1

For experiment [4], the target named is Tubulin (Homo sapiens) (UniProt P68371+Q9H4B7+P0DPH7+P68366+Q13509+Q71U36+P04350+Q3ZCM7+P07437+P68363+Q9BQE3+Q6PEY2+Q13885+Q9BVA1+Q9BUF5). The experiment is described as follows: Induction of microtubule depolymerization in human MCF7 cells at 10 uM measured every 5 mins for 60 mins by spectrophotometric method. The experiment is classed as cell-based. Put shortly: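 Purified tubulin at 2 mg/mL in PEM buffer preincubated on ice with compound or DMSO. PEG added to a final 3 mg/mL, then polymerization followed at 37 °C by absorbance at 350 nm every 5 min for 60 min.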

The test system of experiment [5] is MCF7. As to the kind of experiment: Antitumor activity against human MCF7 cells xenografted in BALB/c nude mouse assessed as decrease in tumor weight at 20 mg/kg, iv administered every 2 days for 21 days and measured every 2 days. The experiment is classed as functional. To be noted: time 21 day. Set-up: scale not given: the % may be the effect or the level left. In outline: (§2)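 MCF-7 cells (6 × 10⁶) injected subcutaneously into right flank of BALB/c nude mice; after 7 days animals randomized, eight per group. Dosing iv every 2 days for 21 days, vehicle 10% DMSO/5% Tween 80/85% saline. Tumor size and body weight recorded every 2 days; tumors excised and weighed at sacrifice.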
On the technique in general: A xenograft is tissue or cells of one species grown in another, often human tumour cells in immunodeficient mice.

For experiment [6], the system named is MCF7. The experiment is described as follows: Antitumor activity against human MCF7 cells xenografted in BALB/c nude mouse assessed as decrease in tumor weight at 10 mg/kg, iv administered every 2 days for 21 days and measured every 2 days. The experiment is classed as functional. Set-up: scale not given: the % may be the effect or the level left. To be noted: time 21 day. In outline: as §2

Experiment [7] can be described thus: Antiproliferative activity against human MCF7/ADR cells assessed as reduction in cell viability incubated for 48 hrs by MTT assay. The experiment is classed as functional, cell-based. To be noted: MCF7, 48 h. Put shortly: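 Cells seeded at 5 × 10³ per well, incubated overnight, then exposed to a range of compound concentrations for 48 h. MTT added for 4 h, medium replaced with DMSO, absorbance read at 570 nm. Three independent runs.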

A word on the IC50: it is the concentration that inhibits the measured activity by half.

For the compound `COc1ccc(/C=C\c2cc(OC)c(OC)c(OC)c2)cc1O` [COMBRETASTATIN A4], the values for the IC50 in experiment [1], in experiment [2] and in experiment [3] were 4.8 nM, 99 nM and 10.3 nM, respectively. In addition, the outcome in experiment [4] was Active. Besides, the Activity in experiment [5] was determined as 37.5%.

Regarding `CC(=O)O[C@H]1C(=O)[C@@]2(C)[C@H]([C@H](OC(=O)c3ccccc3)[C@]3(O)C[C@H](OC(=O)[C@H](O)[C@@H](NC(=O)c4ccccc4)c4ccccc4)C(C)=C1C3(C)C)[C@]1(OC(C)=O)CO[C@@H]1C[C@@H]2O` [PACLITAXEL], in experiment [4], the result was inactive. Moreover, the Activity in experiment [6] is recorded as 84.2%.

As for `Cc1cc(N(C)c2ccc3c(c2)OCO3)c2ccccc2n1`, the IC50 came to 54 nM in experiment [1], 46 nM in experiment [7], 127 nM in experiment [2] and 2500 nM in experiment [3].

Take `Cc1cc(N(C)c2cnc3c(ccn3C)c2)c2ccccc2n1`: the IC50 was found to be 4.5 nM in experiment [1], 6.1 nM in experiment [7], 24 nM in experiment [2] and 10 nM in experiment [3].

Take `Cc1cc(N(C)c2ccc(-c3ccccc3)cc2)c2ccccc2n1`: the IC50 was greater than 1000 nM in experiment [1], 817 nM in experiment [7], greater than 1000 nM in experiment [2] and 3450 nM in experiment [3].

`CCN(CC)c1ccc(N(C)c2cc(C)nc3ccccc23)cc1`: the IC50 was 25 nM in experiment [1], 267 nM in experiment [7], 12 nM in experiment [2] and 31 nM in experiment [3].

As to `Cc1cc(N(C)c2ccc3c(c2)cc(C)n3C)c2ccccc2n1`, the IC50 was 2.4 nM in experiment [1], 2.2 nM in experiment [7], 10 nM in experiment [2] and 7.3 nM in experiment [3].

For `COc1ccc(N(C)c2cc(C)nc3ccccc23)cc1OC`, the IC50 was 97 nM in experiment [1], 29 nM in experiment [7], 473 nM in experiment [2] and 2170 nM in experiment [3].

As to `COc1cc(N(C)c2cc(C)nc3ccccc23)cc(OC)c1OC`, the 50% inhibitory concentration (IC50) in experiment [1] is greater than 1000 nM; in experiment [7], 912 nM; in experiment [2], greater than 1000 nM; in experiment [3] it was 4120 nM.

`Cc1cc(N(C)c2ccc(N(C)C)cc2)c2ccccc2n1`: the IC50 turned out to be 943 nM in experiment [1], 33 nM in experiment [7], 49 nM in experiment [2] and 227 nM in experiment [3].

Consider `Cc1ccc(N(C)c2cc(C)nc3ccccc23)cc1`, for which the IC50 was 103 nM in experiment [1], 54 nM in experiment [7], 184 nM in experiment [2] and 1530 nM in experiment [3].

As for `Cc1nc(N(C)c2cnc3c(ccn3C)c2)c2ccccc2n1`, the IC50 in experiment [1] was 2.1 nM; in experiment [7], 2.1 nM; in experiment [2], 16 nM; in experiment [3], 7.3 nM.

As to `Cc1cc(N(C)c2ccc(C(F)(F)F)cc2)c2ccccc2n1`, the IC50 in experiment [1] was greater than 1000 nM; in experiment [7] it was 859 nM; in experiment [2], greater than 1000 nM; in experiment [3] it was 3840 nM.
